Key:
HT-29 = assay: In vitro cytotoxicity against human colon carcinoma (HT-29) cell line; type: functional, cell-based
How it was run: (§1)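 MTT assay on log-phase cells kept at 37 °C, 5% CO2. Seeded at 2.5 × 10³ cells/well; compound added 24 h later as serial PBS dilutions of a 1 × 10⁻⁵ M DMSO stock. Exposure 72 h, then MTT (1 mg/mL in PBS) for 4 h, DMSO solubilization, absorbance at 570 nm. PBS negative control, doxorubicin positive control. At least three experiments; IC50 = concentration reducing growth to 50% of control.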

PC-3 = assay: In vitro cytotoxicity against human prostate carcinoma (PC-3) cell line; type: functional, cell-based; how it was run: as §1
HeLa = assay: In vitro cytotoxicity against human cervical carcinoma (HeLa) cell line; type: functional, cell-based; how it was run: as §1
Mus musculus = assay: In vivo antitumor activity in mice infected with HT-29 cells; type: functional
How it was run: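 HT-29 xenografts: 10⁶ cells/0.1 mL DMEM injected sc into the back of athymic nu/nu mice. At ~0.1 cm³ tumors, randomized to 4 control and 4 treated. Dosing 5 mg/kg ip in sterile 0.9% NaCl, daily for 4 days then 10 days off (14-day cycles), up to 60 days; controls given vehicle. Tumors measured 1–2×/week; V = (Dd²)/2.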

| SMILES | IC50 (HT-29) | IC50 (PC-3) | IC50 (HeLa) | Reduction (Mus musculus) |
| --- | --- | --- | --- | --- |
| O=C1c2cccc3c2c(cc2occc23)C(=O)N1CCNCCCNCCN1C(=O)c2cccc3c2c(cc2occc23)C1=O | 370 nM | > 100000 nM | 730 nM |  |
| CN(CCCN(C)CCN1C(=O)c2cccc3c2c(cc2sccc23)C1=O)CCN1C(=O)c2cccc3c2c(cc2sccc23)C1=O | 270 nM | 1420 nM | 210 nM |  |
| CN(CCCN(C)CCN1C(=O)c2cccc3c2c(cc2ccoc23)C1=O)CCN1C(=O)c2cccc3c2c(cc2ccoc23)C1=O | 710 nM | 12600 nM | 2580 nM |  |
| O=C1c2cccc3c2c(cc2ccoc23)C(=O)N1CCNCCCNCCN1C(=O)c2cccc3c2c(cc2ccoc23)C1=O | 6.8 nM | 500 nM | 44 nM | ~80% |
| CN(C)CCN1C(=O)c2cccc3c2c(cc2ccoc23)C1=O | 2690 nM | 5580 nM | 4300 nM |  |
| O=C1c2cccc3c2c(cc2ccsc23)C(=O)N1CCNCCCNCCN1C(=O)c2cccc3c2c(cc2ccsc23)C1=O | 1940 nM | 400 nM | 1040 nM |  |
| CN(C)CCN1C(=O)c2cccc3c2c(cc2sccc23)C1=O | 1150 nM | 3500 nM | 800 nM |  |
| CN(C)CCN1C(=O)c2cccc3c2c(cc2occc23)C1=O | 550 nM | 164 nM | 140 nM |  |
| O=C1c2cccc3c2c(cc2sccc23)C(=O)N1CCNCCCNCCN1C(=O)c2cccc3c2c(cc2sccc23)C1=O | 47 nM | 930 nM | 160 nM |  |
| CN(CCCN(C)CCN1C(=O)c2cccc3c2c(cc2ccsc23)C1=O)CCN1C(=O)c2cccc3c2c(cc2ccsc23)C1=O | 390 nM | 2500 nM | 570 nM |  |
| CN(C)CCN1C(=O)c2cccc3c2c(cc2ccsc23)C1=O | 750 nM | 1190 nM | 860 nM |  |

— ChEMBL document CHEMBL1148446, “New analogues of amonafide and elinafide, containing aromatic heterocycles: synthesis, antitumor activity, molecular modeling, and DNA binding properties” (J Med Chem, 2004)
